We go through 14 compounds from ChEMBL document CHEMBL3124926, “Identification of highly efficacious glucocorticoid receptor agonists with a potential for reduced clinical bone side effects” (J Med Chem, 2014).

The target of test [1] is T1, Glucocorticoid receptor (Homo sapiens, UniProt P04150).
T1 sequence (P04150 whole entry): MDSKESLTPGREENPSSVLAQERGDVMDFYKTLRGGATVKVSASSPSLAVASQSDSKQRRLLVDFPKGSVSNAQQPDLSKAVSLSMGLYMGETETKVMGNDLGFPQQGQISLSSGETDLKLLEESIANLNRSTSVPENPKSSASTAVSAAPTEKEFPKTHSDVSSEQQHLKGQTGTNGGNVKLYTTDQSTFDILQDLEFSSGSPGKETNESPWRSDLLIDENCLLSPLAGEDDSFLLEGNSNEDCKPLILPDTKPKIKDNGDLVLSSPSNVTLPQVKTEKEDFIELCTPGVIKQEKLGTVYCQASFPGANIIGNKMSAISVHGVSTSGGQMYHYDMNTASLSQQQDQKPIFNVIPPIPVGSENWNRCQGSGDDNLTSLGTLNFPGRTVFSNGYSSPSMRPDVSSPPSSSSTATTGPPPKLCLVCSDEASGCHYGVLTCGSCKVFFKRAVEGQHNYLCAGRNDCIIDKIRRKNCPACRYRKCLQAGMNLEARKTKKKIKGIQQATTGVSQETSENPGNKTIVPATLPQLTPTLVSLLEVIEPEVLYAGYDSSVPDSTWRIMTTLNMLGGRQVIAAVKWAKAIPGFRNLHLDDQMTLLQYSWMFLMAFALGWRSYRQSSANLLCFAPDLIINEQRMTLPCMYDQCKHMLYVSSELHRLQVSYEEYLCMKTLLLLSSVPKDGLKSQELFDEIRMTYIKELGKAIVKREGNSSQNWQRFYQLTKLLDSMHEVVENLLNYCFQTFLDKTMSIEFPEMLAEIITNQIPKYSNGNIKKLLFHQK
Put plainly: Competitive binding affinity to glucocorticoid receptor (unknown origin) expressed in baculovirus-infected cell system after 1 hr by fluorescence polarization assay in presence of tetramethylrhodamine-labeled dexamethasone. A digest of the protocol:
(§1)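 Lysates of baculovirus-infected insect cells co-expressing receptor with HSP-70, HSP-90 and p23 (GR diluted 300-fold, MR 17-fold). Probe 5 nM tetramethylrhodamine-dexamethasone in TES/KCl/molybdate/EDTA/CHAPS/glycerol/DTT buffer, pH 7.4, 1% DMSO. 1 h at room temperature in the dark; fluorescence polarization read (ex 550/em 580 nm). Background set with 2 μM dexamethasone. IC50 from duplicate 11-point curves, four-parameter fit, mean of at least two determinations.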
Background: In fluorescence polarisation assays a small probe gives low polarisation when free and higher when bound to something large.

The target in test [2] is T2, Glucocorticoid receptor (Homo sapiens) (UniProt P04150).
T2 sequence (whole entry): T1 sequence (P04150 whole entry)
Put plainly: Transrepression activity at glucocorticoid receptor in human fibroblasts assessed as inhibition of IL-1-induced IL-6 production at 2 uM after 18 to 24 hrs relative to dexomethasone. A digest of the protocol:
(§2)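 Human foreskin fibroblasts grown in Iscove's medium with 10% charcoal/dextran-treated FBS, plated at 20000/well two days before. Medium replaced, then compound (0.4% DMSO final) and recombinant human IL-1 (1 ng/mL final) added. 18–24 h at 37 °C; IL-6 in medium quantified by electrochemiluminescence, DELFIA or ELISA. IC50 by four-parameter fit of duplicate 11-point curves. Efficacy relative to dexamethasone (100%); top concentration 2 μM.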

Test [3] concerns the target T1, Glucocorticoid receptor. Put plainly: Transrepression activity at glucocorticoid receptor in human fibroblasts assessed as inhibition of IL-1-induced IL-6 production after 18 to 24 hrs. A digest of the protocol: as §2
Test [4] deals with T3, Mineralocorticoid receptor (Homo sapiens, UniProt P08235).
T3 sequence (P08235 whole entry): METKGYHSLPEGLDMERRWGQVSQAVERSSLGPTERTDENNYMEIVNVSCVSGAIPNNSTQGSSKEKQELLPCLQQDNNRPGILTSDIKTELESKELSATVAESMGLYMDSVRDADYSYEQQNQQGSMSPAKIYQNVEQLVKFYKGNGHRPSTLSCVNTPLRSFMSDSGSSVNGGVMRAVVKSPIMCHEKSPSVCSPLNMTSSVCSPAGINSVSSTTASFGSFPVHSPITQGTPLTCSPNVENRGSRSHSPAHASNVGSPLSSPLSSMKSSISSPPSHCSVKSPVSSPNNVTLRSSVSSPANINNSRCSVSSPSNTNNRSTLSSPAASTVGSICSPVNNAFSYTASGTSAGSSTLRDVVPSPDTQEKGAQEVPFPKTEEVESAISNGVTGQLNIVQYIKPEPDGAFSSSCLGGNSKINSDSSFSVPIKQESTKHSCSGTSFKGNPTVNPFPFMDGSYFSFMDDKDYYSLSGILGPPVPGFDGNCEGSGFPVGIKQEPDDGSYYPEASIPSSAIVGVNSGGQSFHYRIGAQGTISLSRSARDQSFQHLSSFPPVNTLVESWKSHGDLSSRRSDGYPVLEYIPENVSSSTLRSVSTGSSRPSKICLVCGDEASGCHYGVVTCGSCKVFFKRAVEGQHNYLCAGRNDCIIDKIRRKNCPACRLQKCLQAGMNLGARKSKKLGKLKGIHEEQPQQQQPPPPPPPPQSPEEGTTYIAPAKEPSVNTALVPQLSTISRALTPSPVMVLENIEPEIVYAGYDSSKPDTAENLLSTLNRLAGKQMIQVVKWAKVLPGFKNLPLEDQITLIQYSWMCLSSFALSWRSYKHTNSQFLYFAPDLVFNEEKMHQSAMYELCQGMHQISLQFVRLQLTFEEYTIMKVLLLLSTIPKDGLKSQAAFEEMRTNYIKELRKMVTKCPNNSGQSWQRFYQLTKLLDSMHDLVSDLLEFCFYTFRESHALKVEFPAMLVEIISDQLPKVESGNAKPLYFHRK
In words: Competitive binding affinity to mineralocorticoid receptor (unknown origin) expressed in baculovirus-infected cell system after 1 hr by fluorescence polarization assay in presence of tetramethylrhodamine-labeled dexamethasone. A digest of the protocol: as §1

The target of a further test is T4, Progesterone receptor (Homo sapiens, UniProt P06401).
T4 sequence (P06401 whole entry): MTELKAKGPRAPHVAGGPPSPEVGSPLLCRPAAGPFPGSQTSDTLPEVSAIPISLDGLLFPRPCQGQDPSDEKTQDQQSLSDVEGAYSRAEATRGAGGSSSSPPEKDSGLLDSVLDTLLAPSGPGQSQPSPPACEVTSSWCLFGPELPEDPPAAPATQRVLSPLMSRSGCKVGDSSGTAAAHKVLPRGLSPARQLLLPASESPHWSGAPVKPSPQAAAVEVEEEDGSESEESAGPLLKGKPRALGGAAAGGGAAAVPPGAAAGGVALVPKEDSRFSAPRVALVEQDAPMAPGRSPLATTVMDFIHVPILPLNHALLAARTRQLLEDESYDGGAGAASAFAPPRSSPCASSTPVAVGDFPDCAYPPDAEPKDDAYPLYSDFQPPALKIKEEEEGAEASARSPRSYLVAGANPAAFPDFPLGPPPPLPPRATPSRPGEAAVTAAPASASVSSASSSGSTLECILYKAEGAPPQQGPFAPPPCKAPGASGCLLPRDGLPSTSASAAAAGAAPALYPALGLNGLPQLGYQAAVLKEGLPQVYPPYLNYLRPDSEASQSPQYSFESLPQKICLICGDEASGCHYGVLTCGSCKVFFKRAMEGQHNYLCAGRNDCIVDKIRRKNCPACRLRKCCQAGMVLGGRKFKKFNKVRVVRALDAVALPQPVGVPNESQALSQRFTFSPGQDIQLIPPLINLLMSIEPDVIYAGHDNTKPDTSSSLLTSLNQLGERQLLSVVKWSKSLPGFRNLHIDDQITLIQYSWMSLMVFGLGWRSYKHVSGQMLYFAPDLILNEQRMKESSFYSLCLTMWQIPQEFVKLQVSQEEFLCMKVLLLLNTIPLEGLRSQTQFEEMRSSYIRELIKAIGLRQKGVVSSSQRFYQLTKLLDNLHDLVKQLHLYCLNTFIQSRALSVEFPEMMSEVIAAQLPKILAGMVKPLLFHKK
In words: Competitive binding affinity to progesterone receptor (unknown origin) expressed in baculovirus-infected cell system after 1 hr by fluorescence polarization assay in presence of tetramethylrhodamine-labeled RU-486. A digest of the protocol: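 PR from lysate of insect cells infected with receptor baculovirus alone, diluted 13-fold. Probe 5 nM tetramethylrhodamine-labeled RU-486 in pH 7.4 TES/KCl/molybdate buffer with 1% DMSO. 1 h at room temperature in the dark, then fluorescence polarization (ex 550/em 580 nm). Background set with 2 μM RU-486. IC50 from duplicate 11-point curves, four-parameter logistic fit, mean of at least two determinations.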

In test [5] the target is T2, Glucocorticoid receptor (Homo sapiens). In words: Agonist activity at glucocorticoid receptor in human […] cells assessed as suppression of vitamin D-induced osteocalcin production at 2 uM after 48 hrs by Gla-type osteocalcin ELISA relative to dexomethasone. The format is cell-based. The procedure, abridged: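 MG-63 human osteosarcoma cells plated at 20000/well in DMEM/F-12 with 1% charcoal-filtered FBS and 10 μg/mL vitamin C. Medium refreshed next day, then vitamin D (10 nM final) added with compound (2 × 10−6 to 10−10 M), duplicates. Incubated 48 h at 37 °C; supernatant osteocalcin measured by Gla-type ELISA. Vitamin D-only wells = 100%. Max efficacy at 2 μM is relative to dexamethasone (100%).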
On the technique in general: In an ELISA, binding on a coated surface is turned into a signal by an enzyme label.

One may read the IC50 as the concentration that gives 50% inhibition. As a reminder, the Emax is the maximal effect, on the per cent scale that the assay sets. As for `Cc1ccc(F)cc1C(C)(C)CC(O)(Cc1cc2nc(N3CCOCC3)ncc2[nH]1)C(F)(F)F` (racemic), the concentration for half-maximal inhibition (IC50) at Glucocorticoid receptor [1] came to 5 nM; on Glucocorticoid receptor [3], 15 nM; in test [4] it was 170 nM; on Progesterone receptor it was 1400 nM. Moreover, the maximum response (Emax) in test [2] amounted to 84%.
On to `CC(C)(C[C@@](O)(Cc1cc2ccncc2[nH]1)C(F)(F)F)c1cc(F)ccc1O`, for which the Emax in test [5] came to 68%.
As for `CC(C)(CC(O)(Cc1cc2ncncc2[nH]1)C(F)(F)F)c1cc(F)cc2c1OCC2` (racemic), the IC50 on Glucocorticoid receptor [1] came to 7 nM; on Glucocorticoid receptor [3], 24 nM; in test [4], 1300 nM; on Progesterone receptor, 1400 nM. For the same compound, the Emax was 26% in test [5] and 78% in test [2].
On to `Cc1ccccc1C(C)(C)CC(O)(Cc1cc2ncncc2[nH]1)C(F)(F)F` (racemic), for which the 50% inhibitory concentration (IC50) was 13 nM at Glucocorticoid receptor [1], 44 nM at Glucocorticoid receptor [3], 1100 nM in test [4] and over 2000 nM on Progesterone receptor. The Emax in test [2] worked out at 69%.
As to `CC(C)(CC(O)(Cc1cc2ncncc2[nH]1)C(F)(F)F)c1ccccc1S(C)(=O)=O` (racemic), the IC50 was 24 nM at Glucocorticoid receptor [1], 21 nM on Glucocorticoid receptor [3], over 2000 nM in test [4] and over 2000 nM on Progesterone receptor. The Emax in test [5] is 43%; in test [2], 92%.
As to `Cc1ccc(F)cc1C(C)(C)CC(O)(Cc1cc2nc(N3CCCC3)ncc2[nH]1)C(F)(F)F` (racemic), the half-inhibitory concentration (IC50) on Glucocorticoid receptor [1] was 18 nM; at Glucocorticoid receptor [3], 130 nM; in test [4] it was over 2000 nM; at Progesterone receptor, over 2000 nM. For the same compound, the Emax in test [2] amounted to 76%.
Turning to `CC(C)(CC(O)(Cc1cc2ncncc2[nH]1)C(F)(F)F)c1cc(F)ccc1O` (racemic), the concentration for half-maximal inhibition (IC50) is 7 nM at Glucocorticoid receptor [1], 11 nM on Glucocorticoid receptor [3], 1150 nM in test [4] and over 2000 nM on Progesterone receptor. Also, the Emax in test [5] amounted to 42%.
On to `COc1ccc(F)cc1C(C)(C)CC(O)(Cc1cc2cncnc2[nH]1)C(F)(F)F` (racemic), for which the half-maximal inhibitory concentration (IC50) on Glucocorticoid receptor [1] is 4 nM; on Glucocorticoid receptor [3] it was 10 nM; in test [4], 160 nM; at Progesterone receptor, 1450 nM. Moreover, the maximal effect (Emax) in test [2] turned out to be 82%.
For `Cc1ccc(F)cc1C(C)(C)CC(O)(Cc1cc2nccnc2[nH]1)C(F)(F)F` (racemic), the half-maximal inhibitory concentration (IC50) at Glucocorticoid receptor [1] was 57 nM; on Glucocorticoid receptor [3], over 2000 nM; in test [4], over 2000 nM; at Progesterone receptor, over 2000 nM.
For `Cc1ccc(F)cc1C(C)(C)CC(O)(Cc1cc2cnncc2[nH]1)C(F)(F)F` (racemic), the IC50 on Glucocorticoid receptor [1] was 3 nM; at Glucocorticoid receptor [3] it was 5 nM; in test [4], 83 nM; on Progesterone receptor, 490 nM. The Emax in test [5] came out at 81%.
`Cc1ccc(F)cc1C(C)(C)CC(O)(Cc1cc2nc(-c3ccccc3)cnc2[nH]1)C(F)(F)F` (stereo unspecified): the IC50 on Glucocorticoid receptor [1] is 11 nM; at Glucocorticoid receptor [3], 170 nM; in test [4], over 2000 nM; at Progesterone receptor, over 2000 nM. Also, the Emax in test [2] was found to be 82%.
As to `CC(C)(CC(O)(Cc1cc2ncncc2[nH]1)C(F)(F)F)c1cccc(S(C)(=O)=O)c1` (racemic), the concentration for half-maximal inhibition (IC50) at Glucocorticoid receptor [1] is 840 nM; in test [4] it was over 2000 nM; at Progesterone receptor, over 2000 nM.
`COc1ccc(-c2cncnc2)cc1C(C)(C)C[C@@](O)(Cc1cc2ccncc2[nH]1)C(F)(F)F`: the maximal response (Emax) in test [5] came out at 45%.
`Cc1ccc(F)cc1C(C)(C)CC(O)(Cc1cc2nc(C(C)C)ncc2[nH]1)C(F)(F)F` (racemic): the IC50 was 26 nM on Glucocorticoid receptor [1], 560 nM on Glucocorticoid receptor [3], over 2000 nM in test [4] and over 2000 nM at Progesterone receptor. Further, the Emax in test [2] worked out at 50%.
